In series [1] the test system is Salmonella typhimurium. The experiment in a line: Mutagenic activity in Salmonella typhimurium TA98 at 3 to 250 ug/plate by Ames test in presence of mouse liver S9 fraction. In kind it is toxicity, organism-based. The conditions noted are these: salmonella enterica subsp. enterica serovar typhimurium. The method in brief:
(§1)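 Ames plate-incorporation assay with S. typhimurium TA98 in Vogel-Bonner E minimal glucose agar. Toxicity toward the bacteria was checked first. DMSO solutions were run in triplicate at five consecutive third-dilutions, starting at the highest non-toxic dose. Positive controls were 4-nitro-o-phenylenediamine (20.0 μg/plate) and 2-aminofluorene (10.0 μg/plate); DMSO was the negative control. Revertants were counted manually. A compound was called mutagenic when revertants were at least twice the negative control at two or more consecutive doses.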

Series [2] concerns Trypanosoma cruzi. The experiment in a line: Antitrypanosomal activity against Trypanosoma cruzi Tulahuen 2 epimastigotes assessed as growth inhibition after 5 days. In kind it is functional, organism-based. The conditions noted are these: Trypanosoma cruzi, Tulahuen 2, 120 h. The method in brief:
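Epimastigotes were grown axenically at 28 °C in BHI-tryptose with 5% FBS and seeded from a 5–7 day culture at 1 × 10⁶ cells/mL. Drug from a DMSO stock was added (final DMSO ≤0.4%; the control contained 0.4% DMSO). Duplicates were run. A600 was read at day 5, and % inhibition was calculated relative to day-0 and control readings. IC50 = concentration that halves the absorbance ratio.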

The test system of series [3] is Salmonella typhimurium. The experiment in a line: Mutagenic activity in Salmonella typhimurium TA98 at 5 to 400 ug/plate by Ames test. In kind it is toxicity, organism-based. The conditions noted are these: salmonella enterica subsp. enterica serovar typhimurium. The method in brief:
as §1

Series [4] can be described thus: Selectivity index, ratio of IC50 for human RBC to IC50 for Trypanosoma cruzi Tulahuen 2 epimastigotes. The gist of the method:
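Hemolysis: washed human erythrocytes (2% w/v in PBS) incubated 24 h at 37 °C with compound at final 50, 100 and 200 μM. Ten replicates per concentration. Hemoglobin release read at 405 nm against water lysis as 100%; amphotericin B 1.5 μM was the positive control. SI = IC50 red cells / parasite IC50 (Sylvio X-10 amastigotes or Tulahuen 2 epimastigotes).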

Series [5] has as its system Salmonella typhimurium. The experiment in a line: Mutagenic activity in Salmonella typhimurium TA98 at 5 to 400 ug/plate by Ames test in presence of mouse liver S9 fraction. In kind it is toxicity, organism-based. The conditions noted are these: salmonella enterica subsp. enterica serovar typhimurium. The method in brief:
as §1

Series [6] in a line: Stability of the compound in aqueous solution assessed as compound remaining at 1 mM at pH 6 after 1 hr by TLC analysis. The class given is physicochemical. The conditions noted are these: aqueous solution, pH 6; read-out: Stability. The method in brief:
(§2)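 DMSO stocks diluted to final 1 mM in KCl·HCl pH 1.0, citrate pH 6.0, Tris·HCl pH 7.4 or borax·HCl pH 9.0 buffer. Incubated 1 h at 37 °C, then ethyl acetate extracts checked by TLC for decomposition products.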

Series [7] can be described thus: Stability of the compound in aqueous solution assessed as compound remaining at 1 mM at pH 9 after 1 hr by TLC analysis. The class given is physicochemical. The settings on record: aqueous solution, pH 9; read-out: Stability. The gist of the method: as §2
Series [8] is described as follows: Stability of the compound in aqueous solution assessed as compound remaining at 1 mM at pH 7.4 after 1 hr by TLC analysis. The class given is physicochemical. The conditions noted are these: aqueous solution, pH 7.4; read-out: Stability. The gist of the method:
as §2

In series [9] the test system is Salmonella typhimurium. The experiment in a line: Mutagenic activity in Salmonella typhimurium TA98 at 0.05 to 4 ug/plate by Ames test in presence of mouse liver S9 fraction. In kind it is toxicity, organism-based. The conditions noted are these: salmonella enterica subsp. enterica serovar typhimurium. The method in brief:
as §1

Series [10] relates to Salmonella typhimurium. As to the kind of experiment: Mutagenic activity in Salmonella typhimurium TA98 at 0.05 to 4 ug/plate by Ames test. In kind it is toxicity, organism-based. The conditions noted are these: salmonella enterica subsp. enterica serovar typhimurium. The method in brief:
as §1

Series [11] deals with Trypanosoma cruzi. The experiment in a line: Antitrypanosomal activity against Trypanosoma cruzi Sylvio X-10 amastigotes infected in African green monkey Vero cells assessed as eradication of amastigotes after 72 hrs by Giemsa staining-based assay. The conditions noted are these: Sylvio X-10, Vero.
The subject of series [12] is Trypanosoma cruzi. The experiment in a line: Antitrypanosomal activity against Trypanosoma cruzi Sylvio X-10 amastigotes infected in African green monkey Vero cells assessed as eradication of amastigotes after 5 days by Giemsa staining-based assay. The conditions noted are these: Sylvio X-10, Vero, 120 h. In kind it is functional, organism-based. The method in brief:
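VERO cells in RPMI 1640 with 10% hiFCS were allowed to adhere for 24 h at 37 °C in 5% CO₂, then infected with tissue-derived trypomastigotes at 10:1. Free parasites were washed off after 24 h, and cultures were treated at five compound doses (text gives 72 h / 5 days). Cultures were methanol-fixed and Giemsa-stained, and infected cells were counted among 300. Quadruplicates were run in three independent experiments. IC50/IC90 were obtained by sigmoidal regression.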

The nature of series [13]: Selectivity index, ratio of IC50 for African green monkey Vero cells to IC50 for Trypanosoma cruzi Sylvio X-10 amastigotes. The settings on record: read-out: Ratio IC50. The class given is toxicity, cell-based. The gist of the method:
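VERO cytotoxicity: cells exposed 48 h at 37 °C, 5% CO2 to serial dilutions from a maximum of 2000 μM (DMSO stocks; DMSO <0.1% control); growth inhibition read by MTT at 570 nm. Amastigote IC50: Sylvio X-10-infected VERO cells, five doses, infected cells counted among 300 (Giemsa), quadruplicate, three experiments, sigmoidal fit. SI = IC50 VERO / IC50 amastigote.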

The subject of series [14] is Salmonella typhimurium. The experiment in a line: Mutagenic activity in Salmonella typhimurium TA98 at 0.04 to 4 ug/plate by Ames test. The class given is toxicity, organism-based. The conditions noted are these: salmonella enterica subsp. enterica serovar typhimurium. The method in brief:
as §1

In series [15] the test system is Salmonella typhimurium. The experiment in a line: Mutagenic activity in Salmonella typhimurium TA98 at 0.04 to 4 ug/plate by Ames test in presence of mouse liver S9 fraction. In kind it is toxicity, organism-based. The conditions noted are these: salmonella enterica subsp. enterica serovar typhimurium. The method in brief:
as §1

For series [16], the system named is Salmonella typhimurium. As to the kind of experiment: Mutagenic activity in Salmonella typhimurium TA98 at 6 to 500 ug/plate by Ames test. In kind it is toxicity, organism-based. The settings on record: salmonella enterica subsp. enterica serovar typhimurium. The gist of the method: as §1
The test system of series [17] is Salmonella typhimurium. The experiment in a line: Mutagenic activity in Salmonella typhimurium TA98 at 6 to 500 ug/plate by Ames test in presence of mouse liver S9 fraction. The conditions noted are these: salmonella enterica subsp. enterica serovar typhimurium. The class given is toxicity, organism-based. The method in brief: as §1
Series [18] deals with Salmonella typhimurium. The experiment in a line: Mutagenic activity in Salmonella typhimurium TA98 at 0.005 to 0.4 ug/plate by Ames test in presence of mouse liver S9 fraction. The class given is toxicity, organism-based. The settings on record: salmonella enterica subsp. enterica serovar typhimurium. The gist of the method: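 Plate-incorporation Ames test on minimal glucose agar with 500 μL Aroclor-treated mouse liver S9 added. DMSO solutions were tested at five consecutive 3-fold dilutions from the highest non-toxic dose, in triplicate, with a DMSO negative control. Revertants were counted manually; a compound was scored mutagenic when revertants were at least twice the negative control for two or more consecutive doses.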

Series [19] deals with Salmonella typhimurium. The experiment in a line: Mutagenic activity in Salmonella typhimurium TA98 at 0.005 to 0.4 ug/plate by Ames test. The class given is toxicity, organism-based. The settings on record: salmonella enterica subsp. enterica serovar typhimurium. The gist of the method:
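Direct plate incubation on minimal glucose agar (Vogel-Bonner E). Compound toxicity to the bacteria was checked first. DMSO solutions were tested at five consecutive 3-fold dilutions, starting from the highest non-toxic dose, in triplicate, without metabolic activation. DMSO served as negative control. Revertants were counted manually; mutagenic = revertants at least double the negative control at two or more consecutive doses.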

Where only a bound is given, the exact number is not on record here.

As for `C=CCN1C(=O)CS\C1=N/N=C/C=C/c1cccs1`, the Activity result in series [1] and in series [3] was “Toxic” throughout. Besides, the IC50 in series [2] stood at 20 µM.
Turning to `S=C(N/N=C/c1cccs1)Nc1ccccc1`, the Ratio IC50 in series [4] was found to be 21. For the same compound, the IC50 in series [2] amounted to 4.7 µM.
With `C=CCn1c(-c2ccc(OC)cc2)cs\c1=N/N=C/C=C/c1ccco1`, the Activity entry in series [5] and in series [3] was “Non-toxic” in each case. In addition, the IC50 in series [2] was 4.9 µM. Also, the remaining at 1 h, 1000 µM in series [6], in series [7] and in [8] was over 95% in each case.
As for `C=CCNc1nnc(-c2ccc([N+](=O)[O-])s2)s1`, the Activity result in series [9] and in [10] was “Non-toxic” in each case. Moreover, the figures for the IC50 in series [2] and in series [12] were 12 µM and 5 µM, respectively. Further, the IC90 in [11] was found to be 15.9 µM. For the same compound, the selectivity ratio in series [13] turned out to be 50.
Regarding `Br.C=CCn1c(-c2ccc(Br)cc2)cs\c1=N/N=C/C=C/c1ccco1`, the Activity result in series [5] and in series [3] was “Non-toxic” each time. For the same compound, in [2], the IC50 turned out to be 2.9 µM. The remaining at 1 h, 1000 µM in series [6], in series [7] and in series [8] was over 95% throughout.
As for `C=CCn1c(-c2ccc([N+](=O)[O-])cc2)cs\c1=N/N=C/C=C/c1ccc([N+](=O)[O-])s1`, the Activity result in series [14] and in series [15] was “Toxic” in each case. Also, the IC50 in series [2] came out at 3.3 µM; in [12] it was 8.2 µM. Moreover, the selectivity ratio in [13] came out at 13.
On to `C=CCNC(=S)N/N=C/C=C/C=C/c1cccs1`, for which the IC50 in series [2] is 0.6 µM; in [12], over 25 µM. In series [11], the concentration for an effect of 90% (IC90) is over 25 µM. Besides, the Activity entry in series [16] and in series [17] was “Non-toxic” each time.
For `C=CCn1c(C)csc1=N/N=C/c1ccc([N+](=O)[O-])s1`, the values for the IC50 in series [2] and in [12] were 20 µM and 2.55 µM, respectively. Besides, the Activity result in series [18] and in [19] was “Non-toxic” in each case.

Source of the values: ChEMBL document CHEMBL3259808, “Optimization of antitrypanosomatid agents: identification of nonmutagenic drug candidates with in vivo activity” (J Med Chem, 2014).
